Experimental data reported in ChEMBL document CHEMBL1156736, “Multidentate small-molecule inhibitors of vaccinia H1-related (VHR) phosphatase decrease proliferation of cervix cancer cells” (J Med Chem, 2009).
Calls of active or inactive are those of the source. The calls are words filed in the database; no cut-off is given here.

Columns and labels:
[1] = tested on: Keratinocyte; assay: Cytotoxicity against human keratinocytes at 20 uM after 24 hrs by Trypan blue assay; type: functional, cell-based
Outline: (§1)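 10^5 cells (HeLa in DMEM/10% FCS; primary normal keratinocytes from hysterectomy tissue, trypsin-EDTA dispersed, in K-SFM with EGF, pituitary hormone) treated 24 h with 20 μM inhibitor or DMSO; trypsinized and counted with trypan blue in a counting chamber; cell numbers as percentage of DMSO control; mean ± SD, three independent experiments.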

[2] = tested on: HeLa; assay: Antiproliferative activity against human HeLa cells at 20 uM after 24 hrs by [3H]thymidine incorporation assay relative to control; type: functional
Outline: (§2)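 5×10^4 cells in DMEM complete medium exposed 24 h to 20 μM inhibitor or DMSO vehicle; [3H]thymidine ([…]) added for final 4 h, cells harvested onto glass fiber filters, radioactivity by scintillation counting; expressed relative to DMSO control; mean ± SD of three independent experiments.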

[3] = tested on: Ca-Ski; assay: Antiproliferative activity against human CaSki cells at 20 uM after 24 hrs by [3H]thymidine incorporation assay relative to control; type: functional; outline: as §2
[4] = tested on: HeLa; assay: Antiproliferative activity against human HeLa cells at 20 uM after 24 hrs by Trypan blue assay; type: functional; outline: as §1
[5] = molecular target: T1, M-phase inducer phosphatase 1 (Homo sapiens, UniProt P30304); assay: Inhibition of recombinant Cdc25a
T1 sequence (P30304 whole entry): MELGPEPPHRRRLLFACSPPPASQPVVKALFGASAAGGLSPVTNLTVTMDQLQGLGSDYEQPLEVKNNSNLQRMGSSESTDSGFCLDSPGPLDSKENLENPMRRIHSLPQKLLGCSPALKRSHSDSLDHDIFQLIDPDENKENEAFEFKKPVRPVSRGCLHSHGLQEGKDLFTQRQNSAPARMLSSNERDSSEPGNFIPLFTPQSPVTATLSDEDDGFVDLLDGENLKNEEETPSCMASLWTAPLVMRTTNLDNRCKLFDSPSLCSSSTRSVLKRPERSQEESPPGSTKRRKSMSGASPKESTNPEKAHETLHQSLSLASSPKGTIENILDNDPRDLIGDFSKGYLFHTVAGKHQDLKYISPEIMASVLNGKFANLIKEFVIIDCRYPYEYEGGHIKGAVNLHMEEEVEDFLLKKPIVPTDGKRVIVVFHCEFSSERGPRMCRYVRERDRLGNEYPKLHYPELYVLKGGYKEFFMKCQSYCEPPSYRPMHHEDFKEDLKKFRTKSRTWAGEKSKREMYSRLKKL

O=C1/C(=C/c2cn(-c3ccccc3)nc2-c2ccc(OCc3ccc(Cl)cc3)cc2)SC(=S)N1CCS(=O)(=O)O
Activity [1]: Not toxic | Activity [2]: <=30% | Activity [3]: >50% | Activity [4]: Active | IC50 [5]: 2400 nM
